For 14 compounds, pA2 and Ki results are on record in ChEMBL document CHEMBL1142049, “1-(1-Naphthyl)piperazine as a novel template for 5-HT6 serotonin receptor ligands” (Bioorg Med Chem Lett, 2005).

In one assay the target is T1, 5-hydroxytryptamine receptor 6 (Homo sapiens, UniProt P50406). The assay is described as follows: pA2 against 5-Hydroxytryptamine 6 receptor.
T1 sequence (P50406 whole entry): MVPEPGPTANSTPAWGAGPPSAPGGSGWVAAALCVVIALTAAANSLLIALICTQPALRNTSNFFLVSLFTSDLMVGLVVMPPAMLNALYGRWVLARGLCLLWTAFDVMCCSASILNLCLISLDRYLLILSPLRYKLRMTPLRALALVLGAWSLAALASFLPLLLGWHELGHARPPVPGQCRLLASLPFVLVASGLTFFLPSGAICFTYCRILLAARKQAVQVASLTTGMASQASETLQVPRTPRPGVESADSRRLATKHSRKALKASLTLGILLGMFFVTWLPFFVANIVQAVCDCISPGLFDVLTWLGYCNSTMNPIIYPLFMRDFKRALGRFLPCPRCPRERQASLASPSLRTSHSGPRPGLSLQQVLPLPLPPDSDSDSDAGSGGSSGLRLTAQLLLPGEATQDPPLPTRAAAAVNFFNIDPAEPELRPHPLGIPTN
Usually pA2 stands for a measure of antagonist potency on a negative log scale. The compound `O=S(=O)(c1ccccc1)c1ccc(N2CCNCC2)c2ccccc12` showed a pA2 of 7.5.

Another assay has as its target T1, 5-hydroxytryptamine receptor 6. Kind of assay: Binding affinity against 5 Hydroxy tryptamine 6 receptor. The procedure, abridged: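 Human 5-HT6 cDNA transiently expressed in HEK-293 cells, switched to dialyzed-serum medium, harvested 75 h post-transfection, PBS-washed and frozen as pellets. Nonspecific binding defined with 10 µM clozapine. Ki values from triplicate determinations.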
One may read the Ki as a measure of affinity in units of concentration, obtained from inhibition or displacement. A high value points to lower affinity. As for `O=S(=O)(c1ccc(NO)cc1)c1cccc2ccccc12`, the Ki worked out at 63 nM. In other words, the double-digit nanomolar range. For `CCc1cc(N2CCNCC2)c2ccccc2c1`, affinity was put at a Ki of 21 nM.

Take `Nc1ccc(S(=O)(=O)c2cccc3ccccc23)cc1`: the affinity corresponds to a Ki of 34 nM. The same measure, in the same setting: the value for `Nc1ccc(S(=O)(=O)c2cc(Br)nc(N3CCNCC3)c2)cc1` was around 0.1 nM.

Compound `Brc1ccc(N2CCNCC2)c2ccccc12` showed a Ki of 54 nM. `c1ccc(Cc2ccc(N3CCNCC3)c3ccccc23)cc1` displayed a Ki of 35 nM. Regarding `COc1ccccc1N1CCNCC1`, the Ki amounted to 1.2 nM. Still for that read-out and setting: with `c1ccc(-c2cc(N3CCNCC3)c3ccccc3c2)cc1` the figure was 9.3 nM; with `Nc1ccc(S(=O)(=O)c2cc(Br)nc(N3CCCC3)c2)cc1`, around 1 nM; with `c1ccc(-c2ccc(N3CCNCC3)c3ccccc23)cc1`, 190 nM. `O=C(c1ccccc1)c1ccc(N2CCNCC2)c2ccccc12` gave a Ki of 57 nM. In the case of `Nc1ccc(S(=O)(=O)c2ccc(N3CCNCC3)c3ccccc23)cc1`, the Ki is 0.9 nM. Turning to `O=S(=O)(c1ccccc1)c1ccc(N2CCNCC2)c2ccccc12`, the affinity corresponds to a Ki of 3.8 nM.

A further assay has the same target. The assay is described as follows: Binding affinity against 5-hydroxy tryptamine 6 receptor. Put shortly: (§1)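 Human 5-HT6 cDNA transiently expressed in HEK-293 cells, switched to dialyzed-serum medium, harvested 75 h post-transfection, PBS-washed and frozen as pellets. [3H]LSD (1 nM final) displaced by unlabeled ligand (1–10,000 nM), 90 min at room temperature in 50 mM Tris-Cl, 10 mM MgCl2, 0.1 mM EDTA, pH 7.40. Nonspecific binding defined with 10 µM clozapine. Ki values from triplicate determinations.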
`c1ccc2c(N3CCNCC3)cccc2c1` registered a Ki of 120 nM.

For a further assay the target is unchanged. Kind of assay: Binding affinity against 5-hydroxytryptamine 6 receptor. The procedure, abridged: as §1
As for `c1ccc2c(N3CCNCC3)cccc2c1`, the affinity corresponds to a Ki of 100 nM.
